The results in this text go back to ChEMBL document CHEMBL1255169, “Synthesis, structure-affinity relationships, and radiolabeling of selective high-affinity 5-HT4 receptor ligands as prospective imaging probes for positron emission tomography” (J Med Chem, 2010).

The structures appear in SMILES notation.

For test [1], the target named is Kappa-type opioid receptor (Homo sapiens, UniProt P41145). In words: Binding affinity to human kappa opioid receptor.
Test [2] addresses T1, Alpha-2C adrenergic receptor (Homo sapiens, UniProt P18825).
T1 sequence (P18825 whole entry): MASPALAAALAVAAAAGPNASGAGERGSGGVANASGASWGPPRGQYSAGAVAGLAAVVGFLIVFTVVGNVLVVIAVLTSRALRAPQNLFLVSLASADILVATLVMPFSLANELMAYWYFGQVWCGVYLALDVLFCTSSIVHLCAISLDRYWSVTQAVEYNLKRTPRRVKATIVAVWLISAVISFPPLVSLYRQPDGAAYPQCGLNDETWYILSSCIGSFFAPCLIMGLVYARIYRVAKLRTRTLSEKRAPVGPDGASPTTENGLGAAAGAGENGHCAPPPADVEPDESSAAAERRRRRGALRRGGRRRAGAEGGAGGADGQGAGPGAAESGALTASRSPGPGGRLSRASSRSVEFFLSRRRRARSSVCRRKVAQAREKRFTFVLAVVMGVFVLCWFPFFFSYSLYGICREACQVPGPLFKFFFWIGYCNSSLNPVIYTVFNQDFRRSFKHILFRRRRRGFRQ
In words: Binding affinity to human adrenergic Alpha-2C receptor.

Test [3] deals with Muscarinic acetylcholine receptor M3 (Homo sapiens, UniProt P20309). In words: Binding affinity to human muscarinic M3 receptor.
Chain of Muscarinic acetylcholine receptor M3 (P20309 whole entry): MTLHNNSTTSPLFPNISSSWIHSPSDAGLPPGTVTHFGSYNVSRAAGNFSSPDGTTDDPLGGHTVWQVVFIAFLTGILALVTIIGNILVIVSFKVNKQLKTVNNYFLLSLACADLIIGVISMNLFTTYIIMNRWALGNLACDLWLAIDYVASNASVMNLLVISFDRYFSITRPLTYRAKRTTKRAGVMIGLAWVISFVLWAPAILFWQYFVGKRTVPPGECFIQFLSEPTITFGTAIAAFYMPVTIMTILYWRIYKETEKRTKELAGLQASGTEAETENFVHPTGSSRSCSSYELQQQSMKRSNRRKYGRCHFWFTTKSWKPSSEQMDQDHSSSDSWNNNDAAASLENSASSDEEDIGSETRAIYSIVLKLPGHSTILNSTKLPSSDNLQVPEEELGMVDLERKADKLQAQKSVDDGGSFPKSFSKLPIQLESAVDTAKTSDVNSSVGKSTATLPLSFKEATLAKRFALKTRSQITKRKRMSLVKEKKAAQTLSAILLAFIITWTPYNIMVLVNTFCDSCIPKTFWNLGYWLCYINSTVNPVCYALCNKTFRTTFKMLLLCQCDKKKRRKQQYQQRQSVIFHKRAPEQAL
Test [4] addresses T2, 5-hydroxytryptamine receptor 2C (Homo sapiens, UniProt P28335).
T2 sequence (P28335 whole entry): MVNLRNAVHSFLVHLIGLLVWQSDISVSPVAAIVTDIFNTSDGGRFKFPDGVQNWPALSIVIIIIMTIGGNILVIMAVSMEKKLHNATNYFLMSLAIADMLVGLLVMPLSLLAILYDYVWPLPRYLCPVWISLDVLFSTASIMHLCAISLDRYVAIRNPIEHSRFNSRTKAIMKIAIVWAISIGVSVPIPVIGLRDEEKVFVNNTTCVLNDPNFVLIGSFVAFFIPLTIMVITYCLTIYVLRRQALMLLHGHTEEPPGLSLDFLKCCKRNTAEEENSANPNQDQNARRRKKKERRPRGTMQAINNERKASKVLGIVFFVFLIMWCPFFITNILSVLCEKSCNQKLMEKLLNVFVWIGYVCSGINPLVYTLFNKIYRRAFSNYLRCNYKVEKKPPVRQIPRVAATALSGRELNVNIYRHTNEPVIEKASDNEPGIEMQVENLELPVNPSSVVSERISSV
Briefly: Binding affinity to human 5-HT2C receptor.

The target of test [5] is T3, Alpha-2B adrenergic receptor (Homo sapiens, UniProt P18089).
T3 sequence (P18089 whole entry): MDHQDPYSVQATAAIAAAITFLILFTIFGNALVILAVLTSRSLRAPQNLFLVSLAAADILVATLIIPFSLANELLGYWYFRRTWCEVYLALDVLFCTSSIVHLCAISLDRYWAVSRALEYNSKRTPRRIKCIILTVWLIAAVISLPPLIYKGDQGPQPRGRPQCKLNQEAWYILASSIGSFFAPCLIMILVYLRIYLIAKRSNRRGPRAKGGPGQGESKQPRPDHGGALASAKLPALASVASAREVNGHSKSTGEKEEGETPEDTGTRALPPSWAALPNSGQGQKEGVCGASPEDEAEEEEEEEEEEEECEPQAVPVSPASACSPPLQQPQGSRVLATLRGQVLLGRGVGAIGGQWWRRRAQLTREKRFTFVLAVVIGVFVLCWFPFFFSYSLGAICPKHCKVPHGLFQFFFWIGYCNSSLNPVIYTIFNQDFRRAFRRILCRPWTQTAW
In words: Binding affinity to human adrenergic alpha2B receptor. The essentials: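 Radioligand binding run by the NIMH Psychoactive Drug Screening Program as part of a broad receptor and binding-site panel, which included α1A, α1B, α1D and α2A–C subtypes. Affinity is expressed as Ki.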

In test [6] the target is 5-hydroxytryptamine receptor 1A (Homo sapiens, UniProt P08908). Briefly: Binding affinity to human 5-HT1A receptor.
Test [7] addresses Mu-type opioid receptor (Homo sapiens, UniProt P35372). Briefly: Binding affinity to human mu opioid receptor.
The target in test [8] is Histamine H4 receptor (Cavia porcellus, UniProt Q91ZY3). Briefly: Binding affinity to guinea pig histamine H4 receptor.
Chain of Histamine H4 receptor (Q91ZY3 whole entry): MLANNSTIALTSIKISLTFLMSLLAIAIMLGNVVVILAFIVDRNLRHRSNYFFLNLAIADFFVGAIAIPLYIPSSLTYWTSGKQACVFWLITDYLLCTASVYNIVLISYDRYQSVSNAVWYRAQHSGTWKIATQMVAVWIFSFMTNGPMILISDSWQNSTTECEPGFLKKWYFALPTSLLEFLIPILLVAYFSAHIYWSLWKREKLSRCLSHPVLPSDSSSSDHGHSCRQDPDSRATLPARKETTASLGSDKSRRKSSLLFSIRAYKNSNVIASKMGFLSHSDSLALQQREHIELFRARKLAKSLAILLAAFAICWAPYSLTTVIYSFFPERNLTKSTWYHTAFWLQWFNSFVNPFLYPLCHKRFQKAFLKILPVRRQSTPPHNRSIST
The target of test [9] is D(1B) dopamine receptor (Homo sapiens, UniProt P21918). Briefly: Binding affinity to human dopamine D5 receptor.
Test [10] deals with Histamine H3 receptor (Cavia porcellus, UniProt Q9JI35). In words: Binding affinity to guinea pig histamine H3 receptor.
Test [11] concerns the target Sodium-dependent noradrenaline transporter (Homo sapiens, UniProt P23975). In words: Binding affinity to human NET.
Test [12] deals with Beta-3 adrenergic receptor (Rattus norvegicus, UniProt P26255). Briefly: Binding affinity to rat adrenergic beta3 receptor.
For test [13], the target named is Muscarinic acetylcholine receptor M1 (Homo sapiens, UniProt P11229). Briefly: Binding affinity to human muscarinic M1 receptor.
Chain of Muscarinic acetylcholine receptor M1 (P11229 whole entry): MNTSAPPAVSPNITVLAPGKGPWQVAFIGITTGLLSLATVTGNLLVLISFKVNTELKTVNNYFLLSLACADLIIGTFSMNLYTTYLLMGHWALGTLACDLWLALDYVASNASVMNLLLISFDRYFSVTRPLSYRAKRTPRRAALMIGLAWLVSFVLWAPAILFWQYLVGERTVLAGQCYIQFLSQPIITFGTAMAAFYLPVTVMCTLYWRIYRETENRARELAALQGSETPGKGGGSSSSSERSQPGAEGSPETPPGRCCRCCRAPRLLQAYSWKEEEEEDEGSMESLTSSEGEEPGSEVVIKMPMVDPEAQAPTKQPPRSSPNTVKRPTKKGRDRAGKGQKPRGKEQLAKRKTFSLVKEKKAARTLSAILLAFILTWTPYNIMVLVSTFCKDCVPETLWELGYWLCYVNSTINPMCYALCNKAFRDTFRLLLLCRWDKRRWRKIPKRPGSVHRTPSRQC
Test [14] deals with 5-hydroxytryptamine receptor 5A (Homo sapiens, UniProt P47898). Briefly: Binding affinity to human 5-HT5A receptor.
Chain of 5-hydroxytryptamine receptor 5A (P47898 whole entry): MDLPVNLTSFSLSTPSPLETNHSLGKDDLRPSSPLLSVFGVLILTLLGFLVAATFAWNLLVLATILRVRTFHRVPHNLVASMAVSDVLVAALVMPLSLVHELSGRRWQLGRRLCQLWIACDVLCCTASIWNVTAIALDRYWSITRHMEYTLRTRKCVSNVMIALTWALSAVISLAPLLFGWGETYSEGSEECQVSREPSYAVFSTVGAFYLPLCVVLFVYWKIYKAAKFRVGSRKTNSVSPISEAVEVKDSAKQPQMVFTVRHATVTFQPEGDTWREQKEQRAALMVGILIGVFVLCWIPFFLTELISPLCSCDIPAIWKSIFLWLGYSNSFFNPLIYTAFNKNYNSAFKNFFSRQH
Test [15] can be described thus: Binding affinity to rat sigma 2 receptor.
Test [16] concerns the target 5-hydroxytryptamine receptor 6 (Homo sapiens, UniProt P50406). In words: Binding affinity to human 5-HT6 receptor.
Test [17] is described as follows: Binding affinity to BZP receptor in rat brain. The test is classed as tissue-based.
Test [18] concerns the target 5-hydroxytryptamine receptor 2A (Homo sapiens, UniProt P28223). Briefly: Binding affinity to human 5-HT2A receptor.
The target in test [19] is Muscarinic acetylcholine receptor M5 (Homo sapiens, UniProt P08912). In words: Binding affinity to human muscarinic M5 receptor.
Test [20] addresses Sodium-dependent dopamine transporter (Homo sapiens, UniProt Q01959). In words: Binding affinity to human DAT.
Test [21] concerns the target 5-hydroxytryptamine receptor 3A (Homo sapiens, UniProt P46098). Briefly: Binding affinity to human 5-HT3 receptor.
In test [22] the target is Beta-1 adrenergic receptor (Rattus norvegicus, UniProt P18090). In words: Binding affinity to rat adrenergic beta-1 receptor.
Chain of Beta-1 adrenergic receptor (P18090 whole entry): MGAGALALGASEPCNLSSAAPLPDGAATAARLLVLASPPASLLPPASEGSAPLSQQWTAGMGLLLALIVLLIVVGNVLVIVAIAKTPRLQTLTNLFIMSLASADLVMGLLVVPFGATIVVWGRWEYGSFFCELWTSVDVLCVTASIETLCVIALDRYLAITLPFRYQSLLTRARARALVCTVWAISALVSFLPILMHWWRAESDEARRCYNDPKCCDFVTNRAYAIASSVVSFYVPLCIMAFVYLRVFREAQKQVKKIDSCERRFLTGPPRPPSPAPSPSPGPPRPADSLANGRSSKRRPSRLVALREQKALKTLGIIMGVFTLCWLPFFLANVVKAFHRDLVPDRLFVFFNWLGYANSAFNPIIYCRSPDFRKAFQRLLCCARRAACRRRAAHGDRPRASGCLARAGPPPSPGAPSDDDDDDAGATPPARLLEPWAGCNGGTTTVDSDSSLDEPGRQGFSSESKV
The target of test [23] is Alpha-1D adrenergic receptor (Homo sapiens, UniProt P25100). In words: Binding affinity to human adrenergic Alpha-1D receptor.
Chain of Alpha-1D adrenergic receptor (P25100 whole entry): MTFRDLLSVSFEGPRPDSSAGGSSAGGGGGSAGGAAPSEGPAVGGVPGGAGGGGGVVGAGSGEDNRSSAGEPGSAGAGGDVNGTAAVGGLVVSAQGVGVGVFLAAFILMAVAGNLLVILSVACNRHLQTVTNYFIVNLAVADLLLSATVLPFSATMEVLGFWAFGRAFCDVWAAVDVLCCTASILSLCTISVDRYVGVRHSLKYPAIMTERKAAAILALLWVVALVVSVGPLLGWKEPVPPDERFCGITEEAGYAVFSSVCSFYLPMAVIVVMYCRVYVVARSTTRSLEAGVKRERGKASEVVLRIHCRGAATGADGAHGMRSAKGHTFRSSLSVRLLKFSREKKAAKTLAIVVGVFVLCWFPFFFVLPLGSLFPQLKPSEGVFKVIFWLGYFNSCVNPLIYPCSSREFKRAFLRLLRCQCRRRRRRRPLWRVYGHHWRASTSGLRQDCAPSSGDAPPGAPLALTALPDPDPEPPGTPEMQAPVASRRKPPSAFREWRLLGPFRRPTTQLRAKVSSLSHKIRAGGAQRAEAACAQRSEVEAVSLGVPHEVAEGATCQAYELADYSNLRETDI

Chain of 5-hydroxytryptamine receptor 6 (P50406 whole entry): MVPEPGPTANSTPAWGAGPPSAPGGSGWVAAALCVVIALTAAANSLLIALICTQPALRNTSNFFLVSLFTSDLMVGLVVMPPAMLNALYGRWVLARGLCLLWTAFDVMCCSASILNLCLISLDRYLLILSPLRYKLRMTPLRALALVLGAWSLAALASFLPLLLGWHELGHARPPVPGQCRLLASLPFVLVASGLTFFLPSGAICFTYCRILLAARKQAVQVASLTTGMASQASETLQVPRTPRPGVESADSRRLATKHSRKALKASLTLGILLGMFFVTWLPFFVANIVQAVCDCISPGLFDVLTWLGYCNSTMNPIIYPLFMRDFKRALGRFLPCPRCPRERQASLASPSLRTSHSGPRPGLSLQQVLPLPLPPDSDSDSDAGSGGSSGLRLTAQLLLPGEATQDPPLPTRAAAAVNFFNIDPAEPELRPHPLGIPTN
Chain of 5-hydroxytryptamine receptor 2A (P28223 whole entry): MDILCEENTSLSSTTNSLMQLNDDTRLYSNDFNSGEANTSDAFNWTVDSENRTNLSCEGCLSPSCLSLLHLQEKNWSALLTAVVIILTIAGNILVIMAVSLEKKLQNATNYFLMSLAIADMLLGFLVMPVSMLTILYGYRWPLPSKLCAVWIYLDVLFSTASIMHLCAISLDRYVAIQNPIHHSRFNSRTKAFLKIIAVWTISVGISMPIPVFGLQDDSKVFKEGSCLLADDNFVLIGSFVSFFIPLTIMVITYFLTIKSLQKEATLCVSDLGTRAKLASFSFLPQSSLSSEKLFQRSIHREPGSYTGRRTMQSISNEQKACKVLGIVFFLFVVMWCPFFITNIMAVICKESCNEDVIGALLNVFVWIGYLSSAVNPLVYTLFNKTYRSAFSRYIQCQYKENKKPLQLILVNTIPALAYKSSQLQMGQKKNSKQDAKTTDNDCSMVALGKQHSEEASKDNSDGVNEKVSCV
Chain of Sodium-dependent dopamine transporter (Q01959 whole entry): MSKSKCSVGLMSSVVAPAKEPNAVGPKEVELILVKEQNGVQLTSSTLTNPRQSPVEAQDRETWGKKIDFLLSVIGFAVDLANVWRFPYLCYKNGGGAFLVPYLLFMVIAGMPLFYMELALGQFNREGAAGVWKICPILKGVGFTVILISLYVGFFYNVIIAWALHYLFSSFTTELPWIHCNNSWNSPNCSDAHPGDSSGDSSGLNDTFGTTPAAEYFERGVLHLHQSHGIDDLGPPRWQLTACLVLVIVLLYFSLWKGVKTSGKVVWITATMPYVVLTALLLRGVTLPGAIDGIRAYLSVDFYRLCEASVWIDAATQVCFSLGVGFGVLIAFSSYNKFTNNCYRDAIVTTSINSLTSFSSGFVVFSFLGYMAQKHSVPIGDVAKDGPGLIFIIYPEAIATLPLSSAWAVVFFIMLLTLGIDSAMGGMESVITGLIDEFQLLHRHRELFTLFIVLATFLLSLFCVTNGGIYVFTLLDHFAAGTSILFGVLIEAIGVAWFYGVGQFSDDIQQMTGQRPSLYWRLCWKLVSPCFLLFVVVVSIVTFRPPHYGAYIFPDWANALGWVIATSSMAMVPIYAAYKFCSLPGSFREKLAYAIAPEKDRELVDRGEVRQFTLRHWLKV
Chain of Kappa-type opioid receptor (P41145 whole entry): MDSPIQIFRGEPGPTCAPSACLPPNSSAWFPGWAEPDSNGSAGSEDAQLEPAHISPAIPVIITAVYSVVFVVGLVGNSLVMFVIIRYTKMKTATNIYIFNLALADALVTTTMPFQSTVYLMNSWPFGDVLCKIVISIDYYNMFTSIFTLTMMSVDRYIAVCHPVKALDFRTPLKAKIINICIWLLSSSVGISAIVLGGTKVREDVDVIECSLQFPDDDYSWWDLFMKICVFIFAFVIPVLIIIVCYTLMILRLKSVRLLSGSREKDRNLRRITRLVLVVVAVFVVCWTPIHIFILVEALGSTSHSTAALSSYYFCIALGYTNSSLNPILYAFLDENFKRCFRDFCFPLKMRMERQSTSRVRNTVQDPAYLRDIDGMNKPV

For `CCCCN1CCC(COC(=O)c2ccc(N)c(OC)c2)CC1`, the Ki is above 10000 nM in test [1]; 989 nM in [2]; 1100 nM in [3]; above 10000 nM in test [4]; above 10000 nM in [5]; above 10000 nM in test [6]. Also, the Ki in test [7] was above 10000 nM; in test [8], above 10000 nM; in [9] it was above 10000 nM; in [10], 1650 nM; in test [11] it was above 10000 nM; in [12], above 10000 nM. Moreover, the inhibition constant (Ki) in [13] is above 10000 nM; in [14] it was above 10000 nM; in test [15], 148 nM; in [16] it was above 10000 nM; in test [17], above 10000 nM; in [18], above 10000 nM. Moreover, the Ki in [19] is 4060 nM; in test [20], above 10000 nM; in test [21], 3510 nM; in test [22], 4410 nM; in test [23], above 10000 nM.
As to `CCCCN1CCC(COC(=O)c2cc(Cl)c(NC)c3c2OCCO3)CC1`, the Ki is above 10000 nM in [1]; 556 nM in test [2]; 823 nM in test [3]; 685 nM in test [4]; 671 nM in test [5]; 300 nM in test [6]. Besides, the Ki was above 10000 nM in test [7]; above 10000 nM in test [8]; 972 nM in test [9]; above 10000 nM in test [10]; 3230 nM in test [11]; above 10000 nM in [12]. Further, the Ki in [13] was above 10000 nM; in test [14], 8590 nM; in [15], 8 nM; in test [16], 489 nM; in test [17], above 10000 nM; in [18], 1780 nM. The inhibitory constant (Ki) in [19] was 972 nM; in test [20] it was 2020 nM; in test [21] it was 1070 nM; in test [22] it was above 10000 nM; in [23], 2280 nM.

A word on the Ki: it is the dissociation constant of the complex between target and ligand, obtained from inhibition or displacement. Higher therefore signals a looser hold on the target.
